Source: ChEMBL document CHEMBL1773052, “3-Trifluoromethylquinoxaline N,N'-dioxides as anti-trypanosomatid agents. Identification of optimal anti-T. cruzi agents and mechanism of action studies” (J Med Chem, 2011)

Legend:
[1] = system: Trypanosoma cruzi; experiment: Antitrypanosomal activity against Trypanosoma cruzi Tulahuen 2 epimastigotes assessed as growth inhibition at 25 uM after 5 days relative to control; assay type: functional; details: Tulahuen 2, 120 h, read-out: GI
Outline: (§1)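 Epimastigotes grown axenically at 28 °C in BHI-tryptose + 5% FBS; a 10-day stationary culture was inoculated to 1 × 10⁶ cells/mL. Drug added from DMSO stock, final DMSO ≤0.4%, vehicle control. A600 read daily. PGI on day 5 corrects for day-0 absorbance, relative to control. […] Three independent experiments.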

[2] = system: Trypanosoma cruzi; experiment: Antitrypanosomal activity against Trypanosoma cruzi Tulahuen 2 epimastigotes assessed as growth inhibition after 5 days; assay type: functional; details: Tulahuen 2, 120 h, read-out: ID50; outline: as §1
[3] = Cytotoxicity against mouse J774 cells; assay type: cell-based; details: read-out: ID50 (the source's name)
[4] = Selectivity index, ratio of ID50 for mouse J774 cells to ID50 for Trypanosoma cruzi Tulahuen 2 epimastigotes; assay type: toxicity, cell-based; details: J774 cells versus Trypanosoma cruzi Tulahuen 2 epimastigotes, read-out: Selectivity Index

| SMILES | IC50 [2] | inhibition of growth at 25 µM [1] | CC50 [3] | selectivity ratio [4] |
| --- | --- | --- | --- | --- |
| Cc1c(Cc2ccccc2)[n+]([O-])c2ccccc2[n+]1[O-] |  | 0% |  |  |
| Cc1cc2c(cc1C)[n+]([O-])c(C(=O)c1ccccc1)c(C)[n+]2[O-] |  | 3% |  |  |
| Cc1cc2c(cc1C)[n+]([O-])c(C(=O)Nc1ccccc1C)c(C)[n+]2[O-] |  | 12% |  |  |
| Cc1c(Cc2ccccc2)[n+]([O-])c2ccc(Cl)cc2[n+]1[O-] |  | 0% |  |  |
| CCC(=O)c1c(C(F)(F)F)[n+]([O-])c2cc(Cl)c(Cl)cc2[n+]1[O-] | 0.78 µM | 100% |  |  |
| Cc1cc2c(cc1C)[n+]([O-])c(C(=O)Nc1ccccc1)c(C)[n+]2[O-] |  | 16% |  |  |
| CCC(=O)c1c(C(F)(F)F)[n+]([O-])c2cc(F)c(F)cc2[n+]1[O-] | 0.5 µM | 100% |  |  |
| CCOC(=O)c1c(-c2ccccc2)[n+]([O-])c2cc(F)c(F)cc2[n+]1[O-] | 3.3 µM | 100% |  |  |
| Cc1c(Cc2ccccc2)[n+]([O-])c2cc(Cl)c(Cl)cc2[n+]1[O-] |  | 24% |  |  |
| CCOC(=O)c1c(C)[n+]([O-])c2cc(Cl)c(Cl)cc2[n+]1[O-] |  | 32% |  |  |
| Cc1c(C(=O)Nc2ccccc2)[n+]([O-])c2cc(Cl)c(Cl)cc2[n+]1[O-] |  | 61% |  |  |
| CC(=O)c1c(C)[n+]([O-])c2ccccc2[n+]1[O-] [MEQUINDOX] |  | 29% |  |  |
| CC(=O)c1c(C)[n+]([O-])c2cc(Cl)c(Cl)cc2[n+]1[O-] | 18.4 µM | 60% |  |  |
| CCOC(=O)c1c(C)[n+]([O-])c2cc(C)c(C)cc2[n+]1[O-] |  | 1% |  |  |
| CC(C)(C)C(=O)c1nc2ccccc2nc1C(F)(F)F |  | 43% |  |  |
| COC(=O)c1c(C)[n+]([O-])c2cc(C)c(C)cc2[n+]1[O-] |  | 10% |  |  |
| CCOC(=O)c1c(-c2ccccc2)[n+]([O-])c2cc(C)ccc2[n+]1[O-] |  | 13% |  |  |
| Cc1c(C(=O)c2ccccc2)[n+]([O-])c2ccc(Cl)cc2[n+]1[O-] |  | 33% |  |  |

Continued, in another order:

| IC50 [2] | SMILES | inhibition of growth at 25 µM [1] | CC50 [3] | selectivity ratio [4] |
| --- | --- | --- | --- | --- |
| 0.79 µM | O=C(c1c(C(F)(F)F)[n+]([O-])c2ccccc2[n+]1[O-])N1CCN(c2ccc(Cl)cc2)CC1 | 100% | 8.25 µM | 10.4 |
| 1.6 µM | O=C(c1ccc(Cl)cc1)c1c(C(F)(F)F)[n+]([O-])c2ccccc2[n+]1[O-] | 100% | 8.5 µM | 5.3 |
| 3 µM | CC(=O)c1c(C(F)(F)F)[n+]([O-])c2ccccc2[n+]1[O-] | 100% | 8.55 µM | 2.8 |
| 1.4 µM | O=C(c1cccc2ccccc12)c1c(C(F)(F)F)[n+]([O-])c2ccccc2[n+]1[O-] | 100% | 7.92 µM | 5.5 |
| 2.5 µM | O=C(c1ccco1)c1c(C(F)(F)F)[n+]([O-])c2cc(F)c(F)cc2[n+]1[O-] | 100% |  |  |
| 6.4 µM | O=C(c1ccccc1)c1c(C(F)F)[n+]([O-])c2cc(Cl)ccc2[n+]1[O-] | 100% |  |  |
| 12.5 µM | CCOC(=O)c1c(-c2ccccc2)[n+]([O-])c2cc(Cl)ccc2[n+]1[O-] | 88% |  |  |
| 2.4 µM | O=C(c1ccccc1)c1c(C(F)(F)F)[n+]([O-])c2cc(Cl)c(Cl)cc2[n+]1[O-] | 100% |  |  |
| 2.5 µM | O=C(c1ccc(Cl)cc1)c1c(C(F)(F)F)[n+]([O-])c2cc(F)c(F)cc2[n+]1[O-] | 100% |  |  |
| > 2.5 µM | CC(C)C(=O)c1c(C(F)(F)F)[n+]([O-])c2ccccc2[n+]1[O-] | 100% |  |  |
| 3 µM | O=C(c1ccccc1)c1c(C(F)(F)F)[n+]([O-])c2cc(Cl)ccc2[n+]1[O-] | 90% |  |  |
| 2.8 µM | O=C(c1cccs1)c1c(C(F)(F)F)[n+]([O-])c2cc(F)c(F)cc2[n+]1[O-] | 100% |  |  |
| 10 µM | COc1ccc2c(c1)[n+]([O-])c(C(F)F)c(C(=O)c1ccccc1)[n+]2[O-] | 100% |  |  |
| 3.9 µM | O=C(c1cccc2ccccc12)c1c(C(F)(F)F)[n+]([O-])c2cc(F)c(F)cc2[n+]1[O-] | 100% |  |  |
